Results from ChEMBL document CHEMBL3044840, “Antifungal activities of metabolites produced by a termite-associated Streptomyces canus BYB02” (J Agric Food Chem, 2013).
Values after ≈ are worked out from the molar mass of the structure shown.

Legend:
[1] = test system: Pyricularia grisea; experiment: Antifungal activity against Magnaporthe grisea in fourth-leaf stage of rice plant assessed as preventive efficacy at 100 ug/ml after 11 days relative to control; format: functional
[2] = test system: Cytospora mali; experiment: Antifungal activity against Valsa mali assessed as inhibition of mycelial growth; format: functional, organism-based
In short: (§1)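 Mycelial growth on potato dextrose agar in 9 cm dishes containing serial concentrations of sample, dissolved in aqueous 1% DMSO/4% Tween-80. Mycelium inoculated at plate centre and incubated in the dark at 28 °C until control growth reached the dish edge. Inhibition (%) = (1 − Da/Db) × 100 from growth-zone diameters. IC50 by probit analysis. Cycloheximide as positive control. Run in triplicate.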

[3] = test system: Fusarium oxysporum f. sp. cucumerinum; experiment: Antifungal activity against Fusarium oxysporum f. sp. cucumerinum assessed as inhibition of mycelial growth; format: functional, organism-based; in short: as §1
[4] = test system: Fusarium graminearum; experiment: Antifungal activity against Fusarium graminearum assessed as inhibition of mycelial growth; format: functional, organism-based
In short: (§2)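 Poisoned-food assay. Serial concentrations in aqueous 1% DMSO/4% Tween-80 were mixed into molten potato dextrose agar. Mycelium was inoculated at the plate centre and incubated in the dark at 28 °C until control growth reached the dish edge. Inhibition % = (1 − Da/Db) × 100 from colony diameters. IC50 by probit analysis; run in triplicate.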

[5] = test system: Pyricularia grisea; experiment: Antifungal activity against Magnaporthe grisea assessed as inhibition of mycelial growth; format: functional, organism-based; in short: as §2
[6] = test system: Dothiorella gregaria; experiment: Antifungal activity against Dothiorella gregaria assessed as inhibition of mycelial growth; format: functional, organism-based; in short: as §1
[7] = test system: Rhizoctonia solani; experiment: Antifungal activity against Rhizoctonia solani assessed as inhibition of mycelial growth; format: functional, organism-based; in short: as §1
[8] = test system: Pyricularia grisea; experiment: Antifungal activity against Magnaporthe grisea in fourth-leaf stage of rice plant assessed as curative efficacy at 100 ug/ml after 11 days relative to control; format: functional
[9] = test system: Pyricularia grisea; experiment: Antifungal activity against Magnaporthe grisea assessed as inhibition of spore germination after 12 hr by light microscopic analysis; format: functional, organism-based
In short: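 M. oryzae spores were taken from 7-day oatmeal–tomato agar cultures. 50 μL of compound in 1% DMSO/4% Tween-80 was mixed with 50 μL spore suspension (2.5 × 10^5 spores). 40 μL drops went on slides, in triplicate. Slides were kept in a moist chamber at 28 °C for 12 h. About 100 spores per replicate were scored; IC50 by probit analysis.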

| Compound | Activity [1] [%] | IC50 [2] [µg/mL] | IC50 [3] [µg/mL] | IC50 [4] [µg/mL] | IC50 [5] [µg/mL] | IC50 [6] [µg/mL] | IC50 [7] [µg/mL] | Activity [8] [%] | IC50 [9] [µg/mL] |
| --- | --- | --- | --- | --- | --- | --- | --- | --- | --- |
| COC(=O)Nc1nc2ccccc2[nH]1 [CARBENDAZIM] | 58.7 | – | – | – | – | – | – | – | – |
| C[C@@H]1C[C@@H]([C@H](O)CC2CC(=O)NC(=O)C2)C(=O)[C@@H](C)C1 [CYCLOHEXIMIDE] | – | 0.3 (≈ 1.07 µM) | 4.9 (≈ 17.4 µM) | 3.3 (≈ 11.7 µM) | 2.3 (≈ 8.17 µM) | 0.9 (≈ 3.2 µM) | 0.3 (≈ 1.07 µM) | – | – |
| Cc1cc(O)c2c3c4c(cc(O)c13)C(C)(C)C(=O)c1c(O)cc(O)c(c1-4)C2=O [HELIOMYCIN] | 66.8 | 1.1 (≈ 2.92 µM) | > 100 | > 100 | 3.8 (≈ 10.1 µM) | > 100 | > 100 | <25 | 5.55 (≈ 14.7 µM) |
| Cc1cc(O)cc2cc3c(c(O)c12)C(=O)c1c(O)cc(O)cc1C3=O [TETRACENOMYCIN D] | – | > 25 | – | – | > 25 | – | – | – | – |
